Test results from ChEMBL document CHEMBL1641387, “Antiproliferative effects of saponins from the roots of Platycodon grandiflorum on cultured human tumor cells” (J Nat Prod, 2010).
The source made the active and inactive calls. The rule behind the calls is not given here.

Columns and labels:
Format in all cases: functional, cell-based
[1] = (§1) Antiproliferative activity against human HCT15/CL02 cells after 48 hrs by sulforhodamine B assay; conditions: HCT-15, 48 h
Outline: (§2)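 Cells kept in RPMI1640 with 5% FBS at 37 °C, 5% CO2. HCT15/CL02 is a line derived from HCT15 by stepwise doxorubicin exposure. Cells seeded and left 24 h to attach, then exposed continuously for 48 h to serially diluted saponins. Fixed with cold 10% TCA, 1 h at 4 °C, stained with 0.4% SRB, dye solubilized in 10 mM Tris (pH 10.5), absorbance at 520 nm. Each run in triplicate; IC50 by nonlinear regression, mean ± SD of three independent experiments.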

HCT-15 [2] = test: Antiproliferative activity against human HCT15 cells after 48 hrs by sulforhodamine B assay; conditions: for IC50: HCT-15, 48 h; outline: as §2
[3] = (§3) Antiproliferative activity against human MESSA cells after 48 hrs by sulforhodamine B assay; conditions: MES-SA; outline: as §2
[4] = (§4) Antiproliferative activity against human MESSA/DX5 cells after 48 hrs by sulforhodamine B assay; conditions: MES-SA/Dx5, 48 h; outline: as §2
HCT-15 [5] = test: as §1; outline: as §2
MES-SA = test: as §3; outline: as §2
MES-SA/Dx5 = test: as §4; outline: as §2

| SMILES | IC50 (HCT-15 [2]) [µM] | IC50 [1] [µM] | IC50 [3] [µM] | IC50 [4] [µM] | Activity (HCT-15 [5]) | Activity (HCT-15 [2]) | Activity (MES-SA) | Activity (MES-SA/Dx5) |
| --- | --- | --- | --- | --- | --- | --- | --- | --- |
| C[C@@H]1O[C@@H](O[C@H]2[C@H](OC(=O)[C@]34CCC(C)(C)C[C@H]3C3=CC[C@@H]5[C@@]6(C)C[C@H](O)[C@H](O[C@@H]7O[C@H](CO)[C@@H](O)[C@H](O[C@@H]8O[C@H](CO)[C@@H](O)[C@H](O)[C@H]8O)[C@H]7O)C(CO)(CO)[C@@H]6CC[C@@]5(C)[C@]3(C)C[C@H]4O)OC[C@H](O)[C@@H]2O)[C@H](O)[C@H](O)[C@H]1O[C@@H]1OC[C@@H](O)[C@H](O[C@@H]2OC[C@](O)(CO)[C@H]2O)[C@H]1O [PLATYCODIN D2] | 9.6 | 5.7 | 3.5 | 5.2 | – | – | – | – |
| CC(=O)O[C@H]1[C@H](O[C@H]2[C@H](OC(=O)[C@]34CCC(C)(C)C[C@H]3C3=CC[C@@H]5[C@@]6(C)C[C@H](O)[C@H](O[C@@H]7O[C@H](CO)[C@@H](O)[C@H](O)[C@H]7O)[C@@](C)(CO)[C@@H]6CC[C@@]5(C)[C@]3(C)C[C@H]4O)OC[C@H](O)[C@@H]2O)O[C@@H](C)[C@H](O[C@@H]2OC[C@@H](O)[C@H](O[C@@H]3OC[C@](O)(CO)[C@H]3O)[C@H]2O)[C@H]1O | > 10 | > 10 | 6.3 | 6.2 | – | – | – | – |
| C[C@@H]1O[C@@H](O[C@H]2[C@H](OC(=O)[C@]34CCC(C)(C)C[C@H]3C3=CC[C@@H]5[C@@]6(C)C[C@H](O)[C@H](O[C@@H]7O[C@H](CO)[C@@H](O)[C@H](O[C@@H]8O[C@H](CO)[C@@H](O)[C@H](O)[C@H]8O)[C@H]7O)[C@@](C)(CO)[C@@H]6CC[C@@]5(C)[C@]3(C)C[C@H]4O)OC[C@H](O)[C@@H]2O)[C@H](O)[C@H](O)[C@H]1O[C@@H]1OC[C@@H](O)[C@H](O[C@@H]2OC[C@](O)(CO)[C@H]2O)[C@H]1O [POLYGALACIN D2] | 3.8 | 5.8 | 2.6 | 3.4 | – | – | – | – |
| C[C@@H]1O[C@@H](O[C@H]2[C@H](OC(=O)[C@]34CCC(C)(C)C[C@H]3C3=CC[C@@H]5[C@@]6(C)C[C@H](O)[C@H](O[C@@H]7O[C@H](CO)[C@@H](O)[C@H](O[C@@H]8O[C@H](CO)[C@@H](O)[C@H](O)[C@H]8O)[C@H]7O)C(CO)(CO)[C@@H]6CC[C@@]5(C)[C@]3(C)C[C@H]4O)OC[C@H](O)[C@@H]2O)[C@H](O)[C@H](O)[C@H]1O[C@@H]1OC[C@@H](O)[C@H](O)[C@H]1O | – | – | – | – | Active | Active | Active | Active |
| C[C@@H]1O[C@@H](O[C@H]2[C@H](OC(=O)[C@]34CCC(C)(C)C[C@H]3C3=CC[C@@H]5[C@@]6(C)C[C@H](O)[C@H](O[C@@H]7O[C@H](CO)[C@@H](O)[C@H](O)[C@H]7O)[C@@](C)(CO)[C@@H]6CC[C@@]5(C)[C@]3(C)C[C@H]4O)OC[C@H](O)[C@@H]2O)[C@H](O)[C@H](O)[C@H]1O[C@@H]1OC[C@@H](O)[C@H](O[C@@H]2OC[C@](O)(CO)[C@H]2O)[C@H]1O [POLYGALACIN D] | 8.5 | > 10 | 5 | 7.7 | – | – | – | – |

More lines, in order of falling IC50 (HCT-15 [2]), values ahead:

| IC50 (HCT-15 [2]) [µM] | SMILES | IC50 [1] [µM] | IC50 [3] [µM] | IC50 [4] [µM] | Activity (HCT-15 [5]) | Activity (HCT-15 [2]) | Activity (MES-SA) | Activity (MES-SA/Dx5) |
| --- | --- | --- | --- | --- | --- | --- | --- | --- |
| 6.7 | CC(=O)O[C@H]1[C@@H](O)[C@H](O[C@H]2[C@H](OC(=O)[C@]34CCC(C)(C)C[C@H]3C3=CC[C@@H]5[C@@]6(C)C[C@H](O)[C@H](O[C@@H]7O[C@H](CO)[C@@H](O)[C@H](O)[C@H]7O)[C@@](C)(CO)[C@@H]6CC[C@@]5(C)[C@]3(C)C[C@H]4O)OC[C@H](O)[C@@H]2O)O[C@@H](C)[C@@H]1O[C@@H]1OC[C@@H](O)[C@H](O[C@@H]2OC[C@](O)(CO)[C@H]2O)[C@H]1O | > 10 | 3.6 | 4.2 | – | – | – | – |
| 5.7 | C[C@@H]1O[C@@H](O[C@H]2[C@H](OC(=O)[C@]34CCC(C)(C)C[C@H]3C3=CC[C@@H]5[C@@]6(C)C[C@H](O)[C@H](O[C@@H]7O[C@H](CO)[C@@H](O)[C@H](O)[C@H]7O)C(CO)(CO)[C@@H]6CC[C@@]5(C)[C@]3(C)C[C@H]4O)OC[C@H](O)[C@@H]2O)[C@H](O)[C@H](O)[C@H]1O[C@@H]1OC[C@@H](O)[C@H](O[C@@H]2OC[C@](O)(CO)[C@H]2O)[C@H]1O [PLATYCODIN D] | 7.9 | 3.9 | > 10 | – | – | – | – |
| 3.6 | CC(=O)O[C@H]1[C@@H](O)[C@H](O[C@H]2[C@H](OC(=O)[C@]34CCC(C)(C)C[C@H]3C3=CC[C@@H]5[C@@]6(C)C[C@H](O)[C@H](O[C@@H]7O[C@H](CO)[C@@H](O)[C@H](O[C@@H]8O[C@H](CO)[C@@H](O)[C@H](O)[C@H]8O)[C@H]7O)[C@@](C)(CO)[C@@H]6CC[C@@]5(C)[C@]3(C)C[C@H]4O)OC[C@H](O)[C@@H]2O)O[C@@H](C)[C@@H]1O[C@@H]1OC[C@@H](O)[C@H](O[C@@H]2OC[C@](O)(CO)[C@H]2O)[C@H]1O [2'OACETYLPOLYGALACIN D2] | 5.9 | 3.4 | 3.4 | – | – | – | – |
| 3.6 | CC(=O)O[C@H]1[C@H](O[C@H]2[C@H](OC(=O)[C@]34CCC(C)(C)C[C@H]3C3=CC[C@@H]5[C@@]6(C)C[C@H](O)[C@H](O[C@@H]7O[C@H](CO)[C@@H](O)[C@H](O[C@@H]8O[C@H](CO)[C@@H](O)[C@H](O)[C@H]8O)[C@H]7O)[C@@](C)(CO)[C@@H]6CC[C@@]5(C)[C@]3(C)C[C@H]4O)OC[C@H](O)[C@@H]2O)O[C@@H](C)[C@H](O[C@@H]2OC[C@@H](O)[C@H](O[C@@H]3OC[C@](O)(CO)[C@H]3O)[C@H]2O)[C@H]1O | 5.8 | 3.3 | 3.4 | – | – | – | – |
| 3.4 | CC(=O)O[C@H]1[C@H](O[C@H]2[C@H](OC(=O)[C@]34CCC(C)(C)C[C@H]3C3=CC[C@@H]5[C@@]6(C)C[C@H](O)[C@H](O[C@@H]7O[C@H](CO)[C@@H](O)[C@H](O)[C@H]7O)C(CO)(CO)[C@@H]6CC[C@@]5(C)[C@]3(C)C[C@H]4O)OC[C@H](O)[C@@H]2O)O[C@@H](C)[C@H](O[C@@H]2OC[C@@H](O)[C@H](O[C@@H]3OC[C@](O)(CO)[C@H]3O)[C@H]2O)[C@H]1O [3'O-ACETYLPLATYCODIN D] | 4.1 | 2.3 | 2.2 | – | – | – | – |
| 3.4 | CC(=O)O[C@H]1[C@@H](O)[C@H](O[C@H]2[C@H](OC(=O)[C@]34CCC(C)(C)C[C@H]3C3=CC[C@@H]5[C@@]6(C)C[C@H](O)[C@H](O[C@@H]7O[C@H](CO)[C@@H](O)[C@H](O)[C@H]7O)C(CO)(CO)[C@@H]6CC[C@@]5(C)[C@]3(C)C[C@H]4O)OC[C@H](O)[C@@H]2O)O[C@@H](C)[C@@H]1O[C@@H]1OC[C@@H](O)[C@H](O[C@@H]2OC[C@](O)(CO)[C@H]2O)[C@H]1O | 4.2 | 2.3 | 2.2 | – | – | – | – |
| 1.6 | COc1cc([C@@H]2c3cc4c(cc3[C@@H](O[C@@H]3O[C@@H]5CO[C@@H](C)O[C@H]5[C@H](O)[C@H]3O)[C@H]3COC(=O)[C@H]23)OCO4)cc(OC)c1O [ETOPOSIDE] | > 10 | 0.3 | > 10 | – | – | – | – |
